Legend:
[1] = target: T1, Prostaglandin D2 receptor (Homo sapiens, UniProt Q13258); assay: Displacement of [3H]-PGD2 from human DP receptor expressed in HEK293 cells in buffer solution with 0.5% bovine serum albumin by scintillation counting; format: cell-based
T1 sequence (Q13258 whole entry): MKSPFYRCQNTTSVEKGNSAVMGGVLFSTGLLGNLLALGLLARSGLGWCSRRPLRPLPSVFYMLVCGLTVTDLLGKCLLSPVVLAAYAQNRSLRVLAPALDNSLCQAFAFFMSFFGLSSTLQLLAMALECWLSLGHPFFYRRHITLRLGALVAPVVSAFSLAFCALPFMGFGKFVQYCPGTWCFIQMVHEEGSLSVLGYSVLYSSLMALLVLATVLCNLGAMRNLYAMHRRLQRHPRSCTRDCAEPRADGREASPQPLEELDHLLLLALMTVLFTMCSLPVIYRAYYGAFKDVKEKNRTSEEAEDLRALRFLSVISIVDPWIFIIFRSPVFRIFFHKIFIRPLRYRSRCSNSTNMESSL
How it was run: (§1)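 Radioligand binding: displacement of ³H-PGD2 from receptor expressed on HEK 293 cells. Run either in buffer with 0.5% bovine serum albumin or in 50% human plasma. IC50 values are the average of at least two experiments.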

[2] = target: T2, Prostaglandin D2 receptor 2 (Homo sapiens, UniProt Q9Y5Y4); assay: Displacement of [3H]-PGD2 from human CRTH2 expressed in HEK293 cells in buffer solution with 0.5% bovine serum albumin by scintillation counting; format: cell-based; how it was run: as §1
T2 sequence (Q9Y5Y4 whole entry): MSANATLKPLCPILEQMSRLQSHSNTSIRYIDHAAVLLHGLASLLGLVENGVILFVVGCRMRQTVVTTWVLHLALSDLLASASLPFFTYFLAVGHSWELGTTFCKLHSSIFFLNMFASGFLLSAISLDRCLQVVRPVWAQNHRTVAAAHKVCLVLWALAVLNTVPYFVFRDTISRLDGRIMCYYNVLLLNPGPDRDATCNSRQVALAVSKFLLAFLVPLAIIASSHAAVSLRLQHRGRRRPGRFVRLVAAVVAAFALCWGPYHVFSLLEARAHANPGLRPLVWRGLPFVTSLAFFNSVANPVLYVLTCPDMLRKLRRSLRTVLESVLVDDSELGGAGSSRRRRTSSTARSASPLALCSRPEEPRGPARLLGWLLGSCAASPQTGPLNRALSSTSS

[3] = target: T1, Prostaglandin D2 receptor; assay: Displacement of [3H]-PGD2 from human DP receptor expressed in HEK293 cells in presence of 50% human plasma by scintillation counting; format: cell-based; how it was run: as §1
[4] = target: T2, Prostaglandin D2 receptor 2; assay: Displacement of [3H]-PGD2 from human CRTH2 expressed in HEK293 cells in presence of 50% human plasma by scintillation counting; format: cell-based; how it was run: as §1
[5] = target: CYP3A4 (Homo sapiens, UniProt P08684); assay: Time dependent inhibition of human liver microsome CYP3A4 activity assessed as percentage remaining activity by measuring 6-beta-OH-testosterone formation at 15 uM for 15 mins using 200 uM testosterone as a substrate by LC/MS/MS analysis; format: ADME; details: liver microsomes, probe testosterone, read-out: Activity
How it was run: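 Pooled human liver microsomes (1.0 mg/mL) in 100 mM potassium phosphate, pH 7.4, preincubated with compound (15 µM) and 1 mM NADPH for 15 min. Then diluted 1:10 into a secondary incubation with 200 µM testosterone (saturating) plus 1 mM NADPH for 20 min. Stopped with acetonitrile containing deuterated internal standard. 6β-OH-testosterone measured by LC/MS/MS; % remaining activity reported. Average of at least two experiments.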

Sequence of CYP3A4 (P08684 whole entry): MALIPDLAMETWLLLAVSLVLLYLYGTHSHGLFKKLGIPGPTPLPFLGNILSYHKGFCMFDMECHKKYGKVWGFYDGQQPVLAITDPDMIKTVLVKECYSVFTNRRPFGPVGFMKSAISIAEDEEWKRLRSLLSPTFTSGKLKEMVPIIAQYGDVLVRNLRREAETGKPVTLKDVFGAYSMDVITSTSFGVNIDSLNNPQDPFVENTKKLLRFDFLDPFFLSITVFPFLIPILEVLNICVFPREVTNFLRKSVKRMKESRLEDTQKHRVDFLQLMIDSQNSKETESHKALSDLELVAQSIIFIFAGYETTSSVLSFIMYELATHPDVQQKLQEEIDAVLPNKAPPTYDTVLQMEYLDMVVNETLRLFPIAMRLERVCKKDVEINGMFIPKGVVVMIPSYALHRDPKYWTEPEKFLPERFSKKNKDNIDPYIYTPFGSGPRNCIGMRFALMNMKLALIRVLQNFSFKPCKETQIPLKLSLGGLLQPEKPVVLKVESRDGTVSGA

IC50 [1] [nM] | IC50 [2] [nM] | IC50 [3] [nM] | IC50 [4] [nM] | activity at 0.25 h, 15 µM [5] [%] | Compound
82 | 27 | 130 | 130 | 73 | COc1cc(CC(=O)O)ccc1Oc1ccc2[nH]c(C#N)cc2c1NS(=O)(=O)c1ccc(Cl)cc1Cl
8400 | 32 |  |  | 81 | COc1cc(CC(=O)O)ccc1Oc1ccc2[nH]c(C(C)(C)C)cc2c1NS(=O)(=O)c1ccc(Cl)cc1Cl
74 | 8 | 350 | 25 | 41 | COc1cc(CC(=O)O)ccc1Oc1ccc2[nH]c(C3CC3)cc2c1NS(=O)(=O)c1ccc(Cl)cc1Cl
1100 | 220 |  |  | 87 | COc1cc(CC(=O)O)ccc1Oc1ccc2[nH]c(C)c(Cl)c2c1NS(=O)(=O)c1ccc(Cl)cc1Cl
62 | 32 | 110 | 48 | 38 | COc1cc(CC(=O)O)ccc1Oc1ccc2[nH]c(CC(C)C)cc2c1NS(=O)(=O)c1ccc(Cl)cc1Cl
45 | 57 | 130 | 110 | 79 | CCCc1cc2c(NS(=O)(=O)c3ccc(Cl)cc3Cl)c(Oc3ccc(CC(=O)O)cc3OC)ccc2[nH]1
17 | 3 | 1300 | 31 | 103 | COc1cc(CC(=O)O)ccc1Oc1ccc2c(c1NS(=O)(=O)c1ccc(Cl)cc1Cl)CC(=O)N2
27 | 22 | 76 | 56 | 28 | COc1cc(CC(=O)O)ccc1Oc1ccc2c(cc(C)n2C)c1NS(=O)(=O)c1ccc(Cl)cc1Cl

Reference: ChEMBL document CHEMBL3286301, “Solving time-dependent CYP3A4 inhibition for a series of indole-phenylacetic acid dual antagonists of the PGD(2) receptors CRTH2 and DP” (Bioorg Med Chem Lett, 2014)
